ChEMBL document CHEMBL4261538, “Synthesis and molecular docking studies of xanthone attached amino acids as potential antimicrobial and anti-inflammatory agents” (Medchemcomm, 2017)
In brackets after ≈: the same amount, converted by molar mass.

Key:
Escherichia coli [1] = assay: Antibacterial activity against Escherichia coli at 50 ug/ml incubated for 24 hrs by agar well diffusion method; format: functional; settings: read-out: DIZ
In short: (§1)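 Bacteria grown in nutrient broth at 37 °C for 24 h, then subcultured at room temperature. Compounds dissolved in DMSO at 5 mg mL⁻¹ and 5–20 µL added to 6 mm wells, giving 25, 50, 75, 100 µg per well. Gentamicin was the positive control and DMSO the negative control. Plates held at 37 °C for 24 h, then inhibition zone diameter (mm) measured. Values are means of three determinations.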

Klebsiella pneumoniae [2] = assay: Antibacterial activity against Klebsiella pneumoniae at 50 ug/ml incubated for 24 hrs by agar well diffusion method; format: functional; settings: read-out: DIZ; in short: as §1
Staphylococcus aureus [3] = assay: Antibacterial activity against Staphylococcus aureus at 75 ug/ml incubated for 24 hrs by agar well diffusion method; format: functional; settings: read-out: DIZ; in short: as §1
Staphylococcus aureus [4] = assay: Antibacterial activity against Staphylococcus aureus at 50 ug/ml incubated for 24 hrs by agar well diffusion method; format: functional; settings: read-out: DIZ; in short: as §1
Staphylococcus aureus [5] = assay: Antibacterial activity against Staphylococcus aureus at 100 ug/ml incubated for 24 hrs by agar well diffusion method; format: functional; settings: read-out: DIZ; in short: as §1
Escherichia coli [6] = assay: Antibacterial activity against Escherichia coli at 25 ug/ml incubated for 24 hrs by agar well diffusion method; format: functional; settings: read-out: DIZ; in short: as §1
Klebsiella pneumoniae [7] = assay: Antibacterial activity against Klebsiella pneumoniae at 100 ug/ml incubated for 24 hrs by agar well diffusion method; format: functional; settings: read-out: DIZ; in short: as §1
Bacillus subtilis [8] = assay: Antibacterial activity against Bacillus subtilis at 75 ug/ml incubated for 24 hrs by agar well diffusion method; format: functional; settings: read-out: DIZ; in short: as §1
Escherichia coli [9] = assay: Antibacterial activity against Escherichia coli at 75 ug/ml incubated for 24 hrs by agar well diffusion method; format: functional; settings: read-out: DIZ; in short: as §1
Bacillus subtilis [10] = assay: Antibacterial activity against Bacillus subtilis at 25 ug/ml incubated for 24 hrs by agar well diffusion method; format: functional; settings: read-out: DIZ; in short: as §1
Staphylococcus aureus [11] = assay: Antibacterial activity against Staphylococcus aureus at 25 ug/ml incubated for 24 hrs by agar well diffusion method; format: functional; settings: read-out: DIZ; in short: as §1
Candida albicans [12] = assay: Antifungal activity against Candida albicans at 75 ug/ml incubated for 48 hrs by agar well diffusion method; format: functional; settings: read-out: DIZ
In short: (§2)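 Compounds dissolved in DMSO at 5 mg mL⁻¹ and 5–20 µL added to 6 mm wells, giving 25, 50, 75, 100 µg per well. Bavistin was the positive control and DMSO the negative control. Plates incubated at 28 °C for 48 h, then inhibition zone diameter (mm) measured. Values are means of three determinations.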

Bacillus subtilis [13] = assay: Antibacterial activity against Bacillus subtilis at 50 ug/ml incubated for 24 hrs by agar well diffusion method; format: functional; settings: read-out: DIZ; in short: as §1
Aspergillus niger [14] = assay: Antifungal activity against Aspergillus niger at 100 ug/ml incubated for 48 hrs by agar well diffusion method; format: functional; settings: read-out: DIZ; in short: as §2
Candida albicans [15] = assay: Antifungal activity against Candida albicans at 100 ug/ml incubated for 48 hrs by agar well diffusion method; format: functional; settings: read-out: DIZ; in short: as §2
Klebsiella pneumoniae [16] = assay: Antibacterial activity against Klebsiella pneumoniae at 25 ug/ml incubated for 24 hrs by agar well diffusion method; format: functional; settings: read-out: DIZ; in short: as §1
Erythrocyte = assay: Anti-inflammatory activity in human RBC assessed as inhibition of hypotonic solution-induced hemolysis after 10 mins by spectrophotometric method; format: functional, cell-based
In short: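 Human blood (heparinized) washed with 0.9% saline, packed cells made into a 40% v/v stock in isotonic phosphate buffer (154 mM NaCl, 10 mM sodium phosphate, pH 7.4). Stock RBC mixed with hypotonic buffer (50 mM NaCl, 10 mM phosphate, pH 7.4) plus sample at 20–100 µg mL⁻¹.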

Fusarium oxysporum [17] = assay: Antifungal activity against Fusarium oxysporum at 75 ug/ml incubated for 48 hrs by agar well diffusion method; format: functional; settings: read-out: DIZ; in short: as §2
Fusarium oxysporum [18] = assay: Antifungal activity against Fusarium oxysporum at 100 ug/ml incubated for 48 hrs by agar well diffusion method; format: functional; settings: read-out: DIZ; in short: as §2
Bacillus subtilis [19] = assay: Antibacterial activity against Bacillus subtilis at 100 ug/ml incubated for 24 hrs by agar well diffusion method; format: functional; settings: read-out: DIZ; in short: as §1
Candida albicans [20] = assay: Antifungal activity against Candida albicans at 50 ug/ml incubated for 48 hrs by agar well diffusion method; format: functional; settings: read-out: DIZ; in short: as §2
Escherichia coli [21] = assay: Antibacterial activity against Escherichia coli at 100 ug/ml incubated for 24 hrs by agar well diffusion method; format: functional; settings: read-out: DIZ; in short: as §1
Fusarium oxysporum [22] = assay: Antifungal activity against Fusarium oxysporum at 25 ug/ml incubated for 48 hrs by agar well diffusion method; format: functional; settings: read-out: DIZ; in short: as §2
Aspergillus niger [23] = assay: Antifungal activity against Aspergillus niger at 25 ug/ml incubated for 48 hrs by agar well diffusion method; format: functional; settings: read-out: DIZ; in short: as §2
Candida albicans [24] = assay: Antifungal activity against Candida albicans at 25 ug/ml incubated for 48 hrs by agar well diffusion method; format: functional; settings: read-out: DIZ; in short: as §2
Klebsiella pneumoniae [25] = assay: Antibacterial activity against Klebsiella pneumoniae at 75 ug/ml incubated for 24 hrs by agar well diffusion method; format: functional; settings: read-out: DIZ; in short: as §1
Aspergillus niger [26] = assay: Antifungal activity against Aspergillus niger at 50 ug/ml incubated for 48 hrs by agar well diffusion method; format: functional; settings: read-out: DIZ; in short: as §2
Fusarium oxysporum [27] = assay: Antifungal activity against Fusarium oxysporum at 50 ug/ml incubated for 48 hrs by agar well diffusion method; format: functional; settings: read-out: DIZ; in short: as §2
Aspergillus niger [28] = assay: Antifungal activity against Aspergillus niger at 75 ug/ml incubated for 48 hrs by agar well diffusion method; format: functional; settings: read-out: DIZ; in short: as §2
Fusarium oxysporum [29] = assay: Antifungal activity against Fusarium oxysporum incubated for 48 to 72 hrs by microdilution method; format: functional
In short: (§3)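 Sabouraud agar plates inoculated with fungal suspension at 10⁵ CFU mL⁻¹ plus serially diluted compounds and bavistin reference, both in DMSO. Incubated at 25 °C for 48–72 h. MIC is the lowest concentration completely inhibiting growth. Values are means of three determinations.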

Klebsiella pneumoniae [30] = assay: Antibacterial activity against Klebsiella pneumoniae incubated for 24 hrs by microdilution method; format: functional
Aspergillus niger [31] = assay: Antifungal activity against Aspergillus niger incubated for 48 to 72 hrs by microdilution method; format: functional; in short: as §3
Escherichia coli [32] = assay: Antibacterial activity against Escherichia coli incubated for 24 hrs by microdilution method; format: functional
Bacillus subtilis [33] = assay: Antibacterial activity against Bacillus subtilis incubated for 24 hrs by microdilution method; format: functional
Staphylococcus aureus [34] = assay: Antibacterial activity against Staphylococcus aureus incubated for 24 hrs by microdilution method; format: functional
Candida albicans [35] = assay: Antifungal activity against Candida albicans incubated for 48 to 72 hrs by microdilution method; format: functional; in short: as §3

SMILES | zone of inhibition at 50 µg/mL (Escherichia coli [1]) [mm] | zone of inhibition at 50 µg/mL (Klebsiella pneumoniae [2]) [mm] | zone of inhibition at 75 µg/mL (Staphylococcus aureus [3]) [mm] | zone of inhibition at 50 µg/mL (Staphylococcus aureus [4]) [mm] | zone of inhibition at 100 µg/mL (Staphylococcus aureus [5]) [mm] | zone of inhibition at 25 µg/mL (Escherichia coli [6]) [mm] | zone of inhibition at 100 µg/mL (Klebsiella pneumoniae [7]) [mm] | zone of inhibition at 75 µg/mL (Bacillus subtilis [8]) [mm] | zone of inhibition at 75 µg/mL (Escherichia coli [9]) [mm] | zone of inhibition at 25 µg/mL (Bacillus subtilis [10]) [mm] | zone of inhibition at 25 µg/mL (Staphylococcus aureus [11]) [mm] | zone of inhibition at 75 µg/mL (Candida albicans [12]) [mm] | zone of inhibition at 50 µg/mL (Bacillus subtilis [13]) [mm] | zone of inhibition at 100 µg/mL (Aspergillus niger [14]) [mm] | zone of inhibition at 100 µg/mL (Candida albicans [15]) [mm] | zone of inhibition at 25 µg/mL (Klebsiella pneumoniae [16]) [mm] | IC50 (Erythrocyte) [µg/mL] | zone of inhibition at 75 µg/mL (Fusarium oxysporum [17]) [mm] | zone of inhibition at 100 µg/mL (Fusarium oxysporum [18]) [mm] | zone of inhibition at 100 µg/mL (Bacillus subtilis [19]) [mm] | further results
CSCC[C@H](N)C(=O)Oc1ccc2c(=O)c3ccccc3oc2c1.Cl | 21 | 24 | 22 | 19 | 28 | 17 | 33 | 25 | 25 | 15 | 17 | 21 | 20 | 24 | 23 | 17 | 34 | 19 | 22 | 31 | zone of inhibition at 50 µg/mL (Candida albicans [20]): 17 mm; zone of inhibition at 100 µg/mL (Escherichia coli [21]): 29 mm; zone of inhibition at 25 µg/mL (Fusarium oxysporum [22]): 13 mm; zone of inhibition at 25 µg/mL (Aspergillus niger [23]): 11 mm; zone of inhibition at 25 µg/mL (Candida albicans [24]): 12 mm; zone of inhibition at 75 µg/mL (Klebsiella pneumoniae [25]): 29 mm; zone of inhibition at 50 µg/mL (Aspergillus niger [26]): 18 mm; zone of inhibition at 50 µg/mL (Fusarium oxysporum [27]): 17 mm; zone of inhibition at 75 µg/mL (Aspergillus niger [28]): 21 mm
Cl.N[C@@H](Cc1ccccc1)C(=O)Oc1ccc2c(=O)c3ccccc3oc2c1 | 27 | 29 | 34 | 27 | 38 | 20 | 40 | 34 | 34 | 22 | 22 | 34 | 27 | 41 | 40 | 23 | 38 | 30 | 36 | 38 | MIC (Fusarium oxysporum [29]): 26 µg/mL; MIC (Klebsiella pneumoniae [30]): 24 µg/mL; MIC (Aspergillus niger [31]): 26 µg/mL; MIC (Escherichia coli [32]): 22 µg/mL; MIC (Bacillus subtilis [33]): 22 µg/mL; MIC (Staphylococcus aureus [34]): 22 µg/mL; zone of inhibition at 50 µg/mL (Candida albicans [20]): 28 mm; zone of inhibition at 100 µg/mL (Escherichia coli [21]): 37 mm; zone of inhibition at 25 µg/mL (Fusarium oxysporum [22]): 20 mm; zone of inhibition at 25 µg/mL (Aspergillus niger [23]): 20 mm; zone of inhibition at 25 µg/mL (Candida albicans [24]): 24 mm; zone of inhibition at 75 µg/mL (Klebsiella pneumoniae [25]): 34 mm; MIC (Candida albicans [35]): 28 µg/mL; zone of inhibition at 50 µg/mL (Aspergillus niger [26]): 30 mm; zone of inhibition at 50 µg/mL (Fusarium oxysporum [27]): 25 mm; zone of inhibition at 75 µg/mL (Aspergillus niger [28]): 36 mm
CSCC[C@H](NC(=O)OC(C)(C)C)C(=O)Oc1ccc2c(=O)c3ccccc3oc2c1 | 19 | 22 | 22 | 17 | 27 | 16 | 31 | 24 | 25 | 13 | 15 | 19 | 18 | 22 | 21 | 16 | 36 (≈ 81.2 µM) | 17 | 23 | 29 | zone of inhibition at 50 µg/mL (Candida albicans [20]): 16 mm; zone of inhibition at 100 µg/mL (Escherichia coli [21]): 30 mm; zone of inhibition at 25 µg/mL (Fusarium oxysporum [22]): 8 mm; zone of inhibition at 25 µg/mL (Aspergillus niger [23]): 12 mm; zone of inhibition at 25 µg/mL (Candida albicans [24]): 11 mm; zone of inhibition at 75 µg/mL (Klebsiella pneumoniae [25]): 26 mm; zone of inhibition at 50 µg/mL (Aspergillus niger [26]): 15 mm; zone of inhibition at 50 µg/mL (Fusarium oxysporum [27]): 14 mm; zone of inhibition at 75 µg/mL (Aspergillus niger [28]): 18 mm
